# Experimental data taken from ChEMBL document CHEMBL4699522, “Androsamide, a Cyclic Tetrapeptide from a Marine Nocardiopsis sp., Suppresses Motility of Colorectal Cancer Cells” (J Nat Prod, 2020).
# Active and inactive are the calls of the source. Non-standard residues stand in square brackets, D forms with d. Residues, ends and D or L forms follow the SMILES beside them. NMeTrp(4-OMe) = CN[C@@H](Cc1c[nH]c2cccc(OC)c12)C(=O)O; NMeM = CN[C@@H](CCSC)C(=O)O
# Tests used:
# AGS = test: Cytotoxicity against human AGS cells assessed as reduction in cell viability after 48 hrs by MTT assay; type: functional, cell-based
# In short: (§1)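 MTT read-out. Cells seeded at (2-3) × 10^3/well, incubated 12 h, then exposed to 3.125–100 μM for 48 h, with MTT added for the final 4 h. Absorbance read at 540 nm. Viability is normalized to DMSO-treated cells. IC50 computed by statistical software. Means ± SEM, n = 3. AGS cells were grown in RPMI, Caco2 and HCT116 in DMEM, all with 10% FBS, at 37 °C and 5% CO2.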
# Caco-2 [1] = test: Cytotoxicity against human Caco-2 cells assessed as reduction in cell viability after 48 hrs by MTT assay; type: functional, cell-based; in short: as §1
# HCT-116 [2] = test: Cytotoxicity against human HCT-116 cells assessed as reduction in cell viability after 48 hrs by MTT assay; type: functional, cell-based; in short: as §1
# Caco-2 [3] = test: Induction of apoptosis in human Caco-2 cells at 13 to 16 uM after 6 hrs by annexin V-FITC/propidium iodide staining based flow cytometric analysis; type: functional, cell-based; details: dose microM 13-16, time 6.0 hrs
# HCT-116 [4] = test: Induction of apoptosis in human HCT-116 cells at 21 to 26 uM after 6 hrs by annexin V-FITC/propidium iodide staining based flow cytometric analysis; type: functional, cell-based; details: dose microM 21-26, time 6.0 hrs
# Caco-2 [5] = test: Inhibition of cell migration in human Caco-2 cells after 6 hrs by K1-Fluo RT fluorescence confocal microscope based transwell assay; type: functional; details: dose microM 0.15-1.3, time 6.0 hrs
# In short: (§2)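 Migration through uncoated Boyden chambers. (2.0-2.5) × 10^5 Caco2 cells seeded in medium with 0.2% BSA. The lower chamber holds 0.2% BSA medium plus 10 μg/mL fibronectin as chemoattractant. Treated at 0.15, 0.65 or 1.3 μM for 6 h at 37 °C. Migrated cells fixed, Diff-Quick stained and counted in five random fields by confocal microscopy. Expressed relative to DMSO control; triplicate.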
# Caco-2 [6] = test: Inhibition of cell migration in human Caco-2 cells at 1.3 uM after 6 hrs by K1-Fluo RT fluorescence confocal microscope based transwell assay relative to control; type: functional; in short: as §2
# Caco-2 [7] = test: Inhibition of cell migration in human Caco-2 cells after 24 hrs by fluorescence microscope based Boyden-Chamber cell migration assay; type: functional; details: dose microM 0.15-1.3, time 24.0 hrs
# In short: (§3)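 Boyden chambers coated with 1% gelatin. Caco2 seeded at 2.5 × 10^6 cells/mL in 0.2% BSA medium; the lower chamber has 0.2% BSA medium with 10 μg/mL fibronectin. Exposed to 0.15, 0.65 or 1.3 μM for 24 h at 37 °C. Invaded cells fixed, Diff-Quick stained and counted in five random fields by fluorescence microscopy. Expressed relative to DMSO control; three replicates.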
# Caco-2 [8] = test: Inhibition of cell migration in human Caco-2 cells at 1.3 uM after 24 hrs by fluorescence microscope based Boyden-Chamber cell migration assay relative to control; type: functional; in short: as §3
# Caco-2 [9] = test: Inhibition of epithelial-mesenchymal transition in human Caco-2 cells assessed as increase in E-cadherin mRNA expression after 24 hrs by qRT-PCR analysis; type: functional, cell-based; details: dose microM 0.65-1.3, time 24.0 hrs
# In short: (§4)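 Caco2 treated 24 h at 0.65 or 1.3 μM. Total RNA isolated, and 1 μg reverse-transcribed. Quantified by SYBR green real-time PCR. Fold change derived from cycle-threshold values, normalized to GAPDH, and compared with DMSO-treated cells. Means ± SEM, n = 3.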
# Caco-2 [10] = test: Inhibition of epithelial-mesenchymal transition in human Caco-2 cells assessed as decrease in N-cadherin mRNA expression after 24 hrs by qRT-PCR analysis; type: functional, cell-based; details: dose microM 0.65-1.3, time 24.0 hrs; in short: as §4
# Caco-2 [11] = test: Inhibition of epithelial-mesenchymal transition in human Caco-2 cells assessed as decrease in vimentin mRNA expression after 24 hrs by qRT-PCR analysis; type: functional, cell-based; details: dose microM 0.65-1.3, time 24.0 hrs; in short: as §4
# Caco-2 [12] = test: Inhibition of epithelial-mesenchymal transition in human Caco-2 cells assessed as decrease in Snail mRNA expression at 0.65 to 1.3 uM after 24 hrs by qRT-PCR analysis; type: functional, cell-based; details: dose microM 0.65-1.3, time 24.0 hrs; in short: as §4
# Caco-2 [13] = test: Inhibition of epithelial-mesenchymal transition in human Caco-2 cells assessed as decrease in Slug mRNA expression at 0.65 to 1.3 uM after 24 hrs by qRT-PCR analysis; type: functional, cell-based; details: dose microM 0.65-1.3, time 24.0 hrs; in short: as §4
# Caco-2 [14] = test: Inhibition of epithelial-mesenchymal transition in human Caco-2 cells assessed as decrease in Twist mRNA expression at 0.65 to 1.3 uM after 24 hrs by qRT-PCR analysis; type: functional, cell-based; details: dose microM 0.65-1.3, time 24.0 hrs; in short: as §4
# Caco-2 [15] = test: Inhibition of epithelial-mesenchymal transition in human Caco-2 cells assessed as decrease in ZEB1 mRNA expression at 0.65 to 1.3 uM after 24 hrs by qRT-PCR analysis; type: functional, cell-based; details: dose microM 0.65-1.3, time 24.0 hrs; in short: as §4
# Caco-2 [16] = test: Inhibition of epithelial-mesenchymal transition in human Caco-2 cells assessed as decrease in ZEB2 mRNA expression at 0.65 to 1.3 uM after 24 hrs by qRT-PCR analysis; type: functional, cell-based; details: dose microM 0.65-1.3, time 24.0 hrs; in short: as §4
# Caco-2 [17] = test: Inhibition of epithelial-mesenchymal transition in human Caco-2 cells assessed as increase in E-cadherin protein expression at 0.65 to 1.3 uM after 24 hrs by Western blot analysis; type: functional, cell-based; details: dose microM 0.65-1.3, time 24.0 hrs
# In short: (§5)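 2 × 10^5 Caco2 cells per well treated 24 h at nontoxic concentrations. Lysates separated by SDS-PAGE and probed with primary antibodies, then HRP-conjugated secondaries. Luminescence band densities normalized to α-tubulin and compared with DMSO-treated cells. Means ± SEM, n = 3.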
# Caco-2 [18] = test: Inhibition of epithelial-mesenchymal transition in human Caco-2 cells assessed as decrease in N-cadherin protein expression at 0.65 to 1.3 uM after 24 hrs by Western blot analysis; type: functional, cell-based; details: dose microM 0.65-1.3, time 24.0 hrs; in short: as §5
# Caco-2 [19] = test: Inhibition of epithelial-mesenchymal transition in human Caco-2 cells assessed as decrease in Snail protein expression at 0.65 to 1.3 uM after 24 hrs by Western blot analysis; type: functional, cell-based; details: dose microM 0.65-1.3, time 24.0 hrs; in short: as §5
# Caco-2 [20] = test: Inhibition of epithelial-mesenchymal transition in human Caco-2 cells assessed as decrease in Twist protein expression at 0.65 to 1.3 uM after 24 hrs by Western blot analysis; type: functional, cell-based; details: dose microM 0.65-1.3, time 24.0 hrs; in short: as §5
# Caco-2 [21] = test: Inhibition of cell motility in human Caco-2 cells assessed as reduction in CAPN1 mRNA expression at 0.65 to 1.3 uM by RT2 Profiler PCR Array; type: functional, cell-based; details: dose microM 0.65-1.3
# Caco-2 [22] = test: Inhibition of cell motility in human Caco-2 cells assessed as reduction in RAC2 mRNA expression at 0.65 to 1.3 uM by RT2 Profiler PCR Array; type: functional, cell-based; details: dose microM 0.65-1.3
compound,measurement,setting,value
CC[C@H](C)[C@@H]1NC(=O)[C@H]([C@@H](C)O)NC(=O)[C@H](Cc2c[nH]c3cccc(OC)c23)N(C)C(=O)[C@H](CCSC)N(C)C1=O (cyclo(I[NMeM][NMeTrp(4-OMe)]T)),Activity,AGS,Dose-dependent effect
same,IC50,AGS,18 µM
same,Activity,Caco-2 [1],Dose-dependent effect
same,IC50,"Caco-2 [1]; Caco-2, 48 h",13 µM
same,Activity,HCT-116 [2],Dose-dependent effect
same,IC50,"HCT-116 [2]; HCT-116, 48 h",21 µM
same,Activity,Caco-2 [3],Active
same,Activity,HCT-116 [4],Active
same,inhibition,Caco-2 [5],Dose-dependent effect
same,inhibition at 1.3 µM,Caco-2 [6],50%
same,inhibition,Caco-2 [7],Dose-dependent effect
same,inhibition at 1.3 µM,Caco-2 [8],45%
same,inhibition,Caco-2 [9],Dose-dependent effect
same,inhibition,Caco-2 [10],Dose-dependent effect
same,inhibition,Caco-2 [11],Dose-dependent effect
same,inhibition,Caco-2 [12],Active
same,inhibition,Caco-2 [13],Active
same,inhibition,Caco-2 [14],Active
same,inhibition,Caco-2 [15],Active
same,inhibition,Caco-2 [16],Active
same,inhibition,Caco-2 [17],Active
same,inhibition,Caco-2 [18],Active
same,inhibition,Caco-2 [19],Active
same,inhibition,Caco-2 [20],Active
same,inhibition,Caco-2 [21],Active
same,inhibition,Caco-2 [22],Active
